For one test, the system named is K562. Kind of test: Cytotoxicity against human K562 cells after 48 hrs by MTT assay. Type of test: functional, cell-based. As to conditions: Homo sapiens, K562, 48 h. The procedure, abridged:
(§1)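 Log-phase cells (40000–50000 cells/mL) grown in DMEM with 10% fetal calf serum (5% CO2, 37 °C) and exposed 48 h to five concentrations, 3–5 replicates. Read-out was MTT with absorbance at 570 nm; IC50 reported as mean ± SD of three independent experiments. Resistant A549 and HeLa sublines were made by stepwise paclitaxel selection; resistance index = IC50(resistant)/IC50(sensitive).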
Background: Tetrazolium dyes change colour on reduction, which living cells bring about.

Test [1] can be described thus: Cytotoxicity against human QGY cells after 48 hrs by MTT assay. The class given is functional, cell-based. The procedure, abridged:
as §1

The next test concerns SW480. The test can be described thus: Cytotoxicity against human SW480 cells after 48 hrs by MTT assay. Type of test: functional, cell-based. The procedure, abridged:
as §1

The next test has as its system HeLa. The test can be described thus: Cytotoxicity against human HeLa cells after 48 hrs by MTT assay. The class given is functional, cell-based. As to conditions: Homo sapiens, HeLa, 48 h. The procedure, abridged:
as §1

A further test relates to A549. The test can be described thus: Cytotoxicity against human A549 cells after 48 hrs by MTT assay. Type of test: functional, cell-based. As to conditions: Homo sapiens, A549, 48 h. The procedure, abridged:
as §1

In a further test the target is Tubulin (Homo sapiens) (UniProt P68371+Q9H4B7+P0DPH7+P68366+Q13509+Q71U36+P04350+Q3ZCM7+P07437+P68363+Q9BQE3+Q6PEY2+Q13885+Q9BVA1+Q9BUF5). Kind of test: Activation of tubulin (unknown origin) polymerization at 10 uM. Type of test: protein-complex assay. The procedure, abridged:
(§2)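 Purified brain tubulin (kit), final 3.0 mg/mL, in 80.0 mM PIPES sesquisodium pH 6.9, 2.0 mM MgCl2, 0.5 mM EGTA, 1 mM GTP, 10.2% glycerol; components prewarmed to 37 °C, reaction started by adding tubulin. A340 read each minute for 1 h. Single-point % stimulation used 10 μM compound; EC50 from 3.75, 7.5, 15, 30, 60 μM.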

For a further test, the target named is Tubulin. The test can be described thus: Activation of tubulin (unknown origin) polymerization. Type of test: protein-complex assay, Homo sapiens. The procedure, abridged:
as §2

Where only a bound is given, the exact number is not on record here.

The term IC50 denotes the concentration that inhibits the measured activity by half. A lower IC50 goes with greater potency. One may read the EC50 as the concentration that produces a half-maximal response. A low value points to higher potency in that assay.

On to `COc1ccc(/C=C\c2cc(OC)c(OC)c(OC)c2)cc1O` [COMBRETASTATIN A4], for which the IC50 in the test with K562 is 0.0048 µM; in test [1] (Homo sapiens, QGY, 48 h), 0.0265 µM; in the test with SW480 (Homo sapiens, SW480, 48 h), 0.0182 µM; with HeLa, 0.0021 µM; with A549, 0.0056 µM.

For `CCOC(=O)C1(C(=O)Nc2cccc(Cl)c2)CC1c1cc(OC)c(OC)c(OC)c1` (stereo in doubt; cis), the Activity at Tubulin (Homo sapiens) stood at 50%.

Consider `CCOC(=O)C1(C(=O)NCc2ccc(OC)cc2)CC1c1cc(OC)c(OC)c(OC)c1` (cis isomer), for which the IC50 is more than 100 µM with K562; more than 100 µM in test [1] (Homo sapiens, QGY, 48 h); more than 100 µM in the test on SW480 (Homo sapiens, SW480, 48 h); more than 100 µM in the test on HeLa; more than 100 µM in the test on A549.

Turning to `CCOC(=O)C1(C(=O)NCc2ccc(F)cc2)CC1c1cc(OC)c(OC)c(OC)c1` (stereo in doubt), the IC50 with K562 came out at 45.1 µM; in test [1] (Homo sapiens, QGY, 48 h) it was 59.4 µM; in the test with SW480 (Homo sapiens, SW480, 48 h) it was 34.1 µM; with HeLa it was 32.3 µM; with A549 it was 29.4 µM.

On to `CCOC(=O)C1(C(=O)Nc2ccc(OC)cc2)CC1c1cc(OC)c(OC)c(OC)c1` (cis isomer), for which, at Tubulin (Homo sapiens), the Activity was determined as 25%.

Consider `CCOC(=O)C1(C(=O)NCc2ccc(C)cc2)CC1c1cc(OC)c(OC)c(OC)c1` (cis isomer), for which the IC50 in the test on K562 is more than 100 µM; in test [1] (qgy), more than 100 µM; in the test with SW480 (sw480), 29 µM; in the test with HeLa, 33.2 µM; in the test on A549, 18.7 µM.

For `O=c1[nH]cc(F)c(=O)[nH]1` [FLUOROURACIL], the IC50 in the test on K562 was 114 µM; in test [1] (Homo sapiens, QGY, 48 h), 126 µM; in the test on SW480 (Homo sapiens, SW480, 48 h), 158 µM; with HeLa, 143 µM; in the test with A549 it was 56 µM.

On to `COc1cc([C@H]2C[C@@]2(CO)C(=O)Nc2ccccc2Cl)cc(OC)c1OC`, for which the IC50 in the test on K562 is more than 100 µM; in test [1] (Homo sapiens, QGY, 48 h), more than 100 µM; with SW480 (Homo sapiens, SW480, 48 h) it was more than 100 µM; with HeLa, more than 100 µM; in the test on A549 it was more than 100 µM.

Regarding `COc1cc([C@H]2C[C@]2(CO)C(=O)NCc2ccc(C)cc2)cc(OC)c1OC`, the IC50 in the test with K562 is more than 100 µM; in test [1] (Homo sapiens, QGY, 48 h), 56.1 µM; in the test with SW480 (Homo sapiens, SW480, 48 h) it was 94 µM; in the test on HeLa, 57.8 µM; in the test on A549, 60.7 µM.

`CCOC(=O)[C@]1(C(=O)NCc2ccc(C)cc2)C[C@@H]1c1cc(OC)c(OC)c(OC)c1`: the IC50 is 20.4 µM in the test on K562; more than 100 µM in test [1] (Homo sapiens, QGY, 48 h); more than 100 µM with SW480 (Homo sapiens, SW480, 48 h); more than 100 µM in the test with HeLa; 34.9 µM with A549.

With `CCOC(=O)[C@@]1(C(=O)Nc2ccccc2Cl)C[C@H]1c1cc(OC)c(OC)c(OC)c1`, the IC50 with K562 is more than 100 µM; in test [1] (Homo sapiens, QGY, 48 h), 34.3 µM; in the test with SW480 (Homo sapiens, SW480, 48 h) it was 30.1 µM; with HeLa, 14.4 µM; with A549, 17.6 µM.

In the case of `CCOC(=O)[C@]1(C(=O)Nc2ccccc2Cl)C[C@@H]1c1cc(OC)c(OC)c(OC)c1`, the IC50 in the test with K562 is 19.5 µM; in test [1] (Homo sapiens, QGY, 48 h), 34.7 µM; in the test with SW480 (Homo sapiens, SW480, 48 h), more than 100 µM; in the test with HeLa it was more than 100 µM; with A549, 50.9 µM.

The compound `COc1cc([C@@H]2C[C@]2(CO)C(=O)Nc2ccccc2)cc(OC)c1OC` yielded an EC50 at Tubulin of 14.3 µM. For the same compound, the Activity on Tubulin (Homo sapiens) turned out to be 31.5%. The 50% inhibitory concentration (IC50) in the test on K562 is more than 100 µM; in test [1] (Homo sapiens, QGY, 48 h) it was 51.3 µM; in the test with SW480 (Homo sapiens, SW480, 48 h), 33.3 µM; with HeLa, 32 µM; in the test with A549 it was 24.1 µM.
